Experimental data reported in ChEMBL document CHEMBL4024792, “(N-Hydroxycarbonylbenylamino)quinolines as Selective Histone Deacetylase 6 Inhibitors Suppress Growth of Multiple Myeloma in Vitro and in Vivo” (J Med Chem, 2018).

Key:
Histone deacetylase 1 = Histone deacetylase 1 (Homo sapiens, UniProt Q13547); assay: Inhibition of full length recombinant human C-terminal FLAG/His-tagged HDAC1 expressed in baculovirus infected sf21 cells using RHK-K(Ac)-AMC as substrate after 60 mins by fluorescence assay
Sequence of Histone deacetylase 1 (Q13547 whole entry, the tested form may be a part): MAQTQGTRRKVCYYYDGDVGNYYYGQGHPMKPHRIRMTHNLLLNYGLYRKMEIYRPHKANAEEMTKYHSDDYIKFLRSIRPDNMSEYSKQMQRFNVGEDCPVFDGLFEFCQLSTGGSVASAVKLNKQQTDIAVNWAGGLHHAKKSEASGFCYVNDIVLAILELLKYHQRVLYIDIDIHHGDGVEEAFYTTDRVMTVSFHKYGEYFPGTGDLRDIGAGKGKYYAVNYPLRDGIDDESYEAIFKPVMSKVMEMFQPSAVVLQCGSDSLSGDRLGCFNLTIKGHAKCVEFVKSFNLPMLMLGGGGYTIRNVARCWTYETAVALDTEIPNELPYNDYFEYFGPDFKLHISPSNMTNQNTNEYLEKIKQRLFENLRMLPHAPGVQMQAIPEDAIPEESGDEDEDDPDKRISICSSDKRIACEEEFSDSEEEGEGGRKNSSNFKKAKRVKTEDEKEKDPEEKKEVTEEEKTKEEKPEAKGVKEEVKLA

Histone deacetylase 11 = target: T1, Histone deacetylase 11 (Homo sapiens, UniProt Q96DB2); assay: Inhibition of recombinant human N-terminal Strep2-tagged HDAC11 (1 to 347 residues) expressed in baculovirus infected insect cells using Boc-Lys(TFA)-AMC as substrate after 60 mins by fluorescence assay
T1 sequence (Q96DB2 whole entry): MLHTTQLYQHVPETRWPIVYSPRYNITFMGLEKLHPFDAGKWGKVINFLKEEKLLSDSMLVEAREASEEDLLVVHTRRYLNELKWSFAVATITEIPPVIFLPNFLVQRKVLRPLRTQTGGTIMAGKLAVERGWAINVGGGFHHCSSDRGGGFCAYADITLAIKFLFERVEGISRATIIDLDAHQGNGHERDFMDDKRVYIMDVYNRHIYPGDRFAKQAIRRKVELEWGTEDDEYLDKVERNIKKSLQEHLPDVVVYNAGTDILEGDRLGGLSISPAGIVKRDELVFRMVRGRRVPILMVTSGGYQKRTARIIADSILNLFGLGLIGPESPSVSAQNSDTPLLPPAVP

[1] = target: T2, NAD-dependent protein deacetylase sirtuin-1 (Homo sapiens, UniProt Q96EB6); assay: Inhibition of recombinant human N-terminal His-tagged SIRT1 (1 to 747 end residues) expressed in Escherichia coli using Ac-RHK-K(Ac)-AMC as substrate after 30 mins in presence of NAD+ by fluorescence assay
T2 sequence (Q96EB6 whole entry): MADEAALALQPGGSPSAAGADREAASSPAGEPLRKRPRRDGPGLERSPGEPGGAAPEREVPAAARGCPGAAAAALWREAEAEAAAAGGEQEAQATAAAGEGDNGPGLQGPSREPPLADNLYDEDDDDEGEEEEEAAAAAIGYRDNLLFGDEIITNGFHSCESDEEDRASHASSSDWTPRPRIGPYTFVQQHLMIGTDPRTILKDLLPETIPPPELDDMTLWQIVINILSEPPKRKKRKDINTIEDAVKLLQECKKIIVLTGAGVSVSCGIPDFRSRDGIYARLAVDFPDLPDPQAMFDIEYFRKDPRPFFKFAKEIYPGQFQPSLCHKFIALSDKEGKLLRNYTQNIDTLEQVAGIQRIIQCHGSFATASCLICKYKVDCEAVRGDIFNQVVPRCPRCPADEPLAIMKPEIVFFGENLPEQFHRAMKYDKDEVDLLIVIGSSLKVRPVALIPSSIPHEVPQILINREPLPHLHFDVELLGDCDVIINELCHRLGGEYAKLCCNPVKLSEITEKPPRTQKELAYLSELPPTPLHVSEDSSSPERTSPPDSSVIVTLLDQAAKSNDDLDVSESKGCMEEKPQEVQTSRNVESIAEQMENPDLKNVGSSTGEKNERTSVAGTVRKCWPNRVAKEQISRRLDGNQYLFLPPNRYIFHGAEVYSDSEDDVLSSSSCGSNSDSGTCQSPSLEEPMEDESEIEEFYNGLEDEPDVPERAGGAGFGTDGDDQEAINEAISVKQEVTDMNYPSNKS

[2] = target: T3, Protein deacetylase HDAC6 (Homo sapiens) (UniProt Q9UBN7); assay: Inhibition of HDAC6 in human U266 cells assessed as increase in acetylated tubulin level by immunoblot analysis relative to control; type: cell-based
T3 sequence (whole entry): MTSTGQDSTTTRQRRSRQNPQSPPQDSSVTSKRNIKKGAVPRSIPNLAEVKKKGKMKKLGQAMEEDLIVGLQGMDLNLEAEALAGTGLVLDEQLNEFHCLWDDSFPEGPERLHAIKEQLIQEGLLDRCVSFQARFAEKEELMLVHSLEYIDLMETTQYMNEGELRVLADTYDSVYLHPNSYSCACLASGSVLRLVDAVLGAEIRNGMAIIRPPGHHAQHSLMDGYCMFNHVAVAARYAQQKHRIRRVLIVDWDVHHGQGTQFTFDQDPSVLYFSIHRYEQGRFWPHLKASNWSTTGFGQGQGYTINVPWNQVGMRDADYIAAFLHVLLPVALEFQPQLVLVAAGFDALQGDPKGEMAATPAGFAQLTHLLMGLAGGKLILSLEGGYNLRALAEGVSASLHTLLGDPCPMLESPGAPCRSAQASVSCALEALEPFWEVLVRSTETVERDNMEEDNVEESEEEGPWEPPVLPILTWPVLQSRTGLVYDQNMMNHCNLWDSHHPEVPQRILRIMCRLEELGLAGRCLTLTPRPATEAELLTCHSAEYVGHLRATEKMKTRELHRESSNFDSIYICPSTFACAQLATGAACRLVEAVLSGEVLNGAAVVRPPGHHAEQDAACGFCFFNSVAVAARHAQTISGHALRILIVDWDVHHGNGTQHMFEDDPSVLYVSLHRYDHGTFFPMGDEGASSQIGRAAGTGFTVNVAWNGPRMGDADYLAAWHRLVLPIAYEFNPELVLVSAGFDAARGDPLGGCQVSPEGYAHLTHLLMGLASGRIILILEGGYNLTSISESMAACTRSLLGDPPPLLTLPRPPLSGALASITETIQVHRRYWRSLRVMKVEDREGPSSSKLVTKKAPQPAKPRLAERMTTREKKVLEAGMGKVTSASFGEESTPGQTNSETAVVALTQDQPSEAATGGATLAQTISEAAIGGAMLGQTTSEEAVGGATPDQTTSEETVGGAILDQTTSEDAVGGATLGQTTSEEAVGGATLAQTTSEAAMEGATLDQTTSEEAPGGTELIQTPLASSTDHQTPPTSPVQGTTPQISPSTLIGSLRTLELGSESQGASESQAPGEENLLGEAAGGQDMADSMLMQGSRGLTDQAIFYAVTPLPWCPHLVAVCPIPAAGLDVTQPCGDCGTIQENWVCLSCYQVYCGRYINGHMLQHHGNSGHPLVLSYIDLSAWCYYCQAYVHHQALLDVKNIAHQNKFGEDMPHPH
Procedure, shortened: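 Multiple myeloma cells harvested in Tris-HCl lysis buffer (pH 7.4) with protease and phosphatase inhibitors, then centrifuged 17,000 g for 30 min at 4 °C. Lysates immunoblotted with specific antibodies for acetylated α-tubulin. Signal detected by ECL on film.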

Row | IC50 (Histone deacetylase 1) | IC50 (Histone deacetylase 11) | IC50 [1] | inhibition [2] | Compound
1 | 9.55 µM | 0.376 µM | > 20 µM | Dose-dependent effect | O=C(NO)c1ccc(CNc2cccc3cccnc23)cc1
2 | 7.05 µM | 1 µM | > 20 µM | Dose-dependent effect | O=C(NO)c1ccc(CNc2cccc3ncccc23)cc1
